Laboratory results: ChEMBL document CHEMBL3526011, “Metabolic activation of mefenamic acid leading to mefenamyl-S-acyl-glutathione adduct formation in vitro and in vivo in rat” (Drug Metab Dispos, 2012)
Blank lines part the entries; values can stand above or below the compound they belong to.

Assays:
[1] = Half life in rat hepatocytes; format: ADME, cell-based, Hepatocyte
Summary of the method: (§1)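 Authentic acyl-SG thioesters or acyl glucuronide (1 µM) incubated with rat hepatocytes (2 million cells/ml). Quenched at 0–30 min and analysed by LC-MS/MS for % remaining; average of two incubations per time point; half-life derived from the decline.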

[2] = tested on: Hepatocyte; assay: Drug level in rat hepatocytes treated with 100 uM MFA by reverse phase LC-MS/MS analysis; format: ADME, cell-based
Summary of the method: (§2)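 Rat hepatocytes at 2 million viable cells/ml in William's E (pH 7.4) at 37°C under 95% O2/5% CO2, with 100 µM MFA for up to 60 min. Quench times 0–60 min; n=3 incubations per point across three separate studies. Acyl-SG and glucuronide quenched with acidic acetonitrile plus CBZ; acyl-CoA quenched with acetonitrile plus CBZ, then hexane extraction. Positive-ion LC-MS/MS MRM; quantified from analyte/CBZ standard curves.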

[3] = tested on: Hepatocyte; assay: Drug level in rat hepatocytes treated with 15.6 uM MFA by LC-MS/MS analysis; format: ADME, cell-based
Summary of the method: (§3)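 Rat hepatocytes (2 million cells/ml, William's E pH 7.4, 37°C, 95% O2/5% CO2) incubated 10 min with MFA at 0.8–500 µM (11 levels). Quenched and processed for LC-MS/MS MRM of the acyl-SG, acyl glucuronide and acyl-CoA derivatives. Three separate experiments, n=3 incubations per concentration; mean ± S.D.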

[4] = tested on: Hepatocyte; assay: Drug level in rat hepatocytes treated with at 100 uM MFA by LC-MS/MS analysis in presence of 1000 uM Lauric acid (reference value: 9.1 +/- 4.5); format: ADME, cell-based
Summary of the method: (§4)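 Rat hepatocytes (2 million cells/ml, 0.5 ml) with 100 µM MFA for 10 min, with or without 1000 µM (−)-borneol (glucuronidation inhibitor; DMSO stock, 0.1% v/v final in controls) or 1000 µM lauric acid (acyl-CoA formation inhibitor; aqueous stock, pH 7). Triplicate incubations; LC-MS/MS MRM; results given as nM and as % of control, mean ± S.D.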

[5] = tested on: Hepatocyte; assay: Drug level in rat hepatocytes treated with at 100 uM MFA by LC-MS/MS analysis in presence of 1000 uM (-)-borneol (reference value: 9.1 +/- 4.5); format: ADME, cell-based; summary of the method: as §4
[6] = Stability in potassium phosphate buffer at 1 uM at pH 7.4 at 37 degC; format: physicochemical; details: pH 7.4, 1 µM
Summary of the method: (§5)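 Acyl-CoA and acyl glucuronide (1 µM, separate incubations) in 0.1 M potassium phosphate, pH 7.4, 37°C, without GSH. Quenched at 0, 5, 8 and 15 h, n=3 per time point; % remaining determined by LC-MS/MS.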

[7] = tested on: GST; assay: (§6) Stability in rat liver GST assessed as degradation at 1 uM after 30 mins relative to control; format: ADME, tissue-based; details: rat liver GST
Summary of the method: (§7)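 Acyl-SG thioesters (1 µM) in 0.1 M phosphate buffer, pH 7.4, 37°C (0.2 ml), with or without rat liver GST at 3 units/ml. Duplicates per time point, quenched at 0–60 min with acidic acetonitrile plus CBZ and analysed directly by LC-MS/MS. Degradation at 30 min expressed relative to the no-GST control.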

[8] = Drug level in phosphate buffer treated with 1 uM I-SCoA at pH 7.4 at 37 degC in presence of GSH after 60 mins; format: physicochemical; details: pH 7.4, 1 h
Summary of the method: (§8)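 Acyl-CoA or acyl glucuronide (1 µM) in 0.1 M potassium phosphate, pH 7.4, 37°C, with 10 mM GSH, n=3. Quenched at 0, 15, 30, 45 and 60 min with acetonitrile/3% formic acid containing 1 µM CBZ. The acyl-SG product was measured by LC-MS/MS; mean ± S.D.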

[9] = Drug level in phosphate buffer treated with 1 uM MFA SCoA at pH 7.4 at 37 degC in presence of GSH after 60 mins; format: physicochemical; details: pH 7.4, 1 h; summary of the method: as §8
[10] = as §6; format: ADME, tissue-based; details: 0.5 h, 1 µM; summary of the method: as §7
[11] = tested on: Hepatocyte; assay: Drug level in single-donor human hepatocytes in suspension treated with 100 uM MFA at 60 mins incubation; details: 1 h
[12] = tested on: Hepatocyte; assay: Retention time in rat hepatocytes treated with 100 uM MFA by positive ion LC-MS/MS analysis; format: ADME, cell-based; summary of the method: as §2
[13] = tested on: Hepatocyte; assay: Drug level in rat hepatocytes treated with at 100 uM MFA by LC-MS/MS analysis in presence of 1000 uM (-)-borneol (reference value: 619 +/-158); format: ADME, cell-based; summary of the method: as §4
[14] = Drug level in Sprague-Dawley rat bile treated with 100 mg/kg, ip MFA after 6 hrs by LC-MS/MS analysis; format: ADME, organism-based; design: dose 100 mg/kg, route intraperitoneal; details: in vivo
Summary of the method: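 Male Sprague-Dawley rats (300–330 g, n=3) with bile-duct cannulas, housed in metabolic cages; MFA 100 mg/kg i.p. in water, pH 7.0. Artificial bile-salt supplement infused via duodenal cannula at 1 ml/h. Bile collected over 6 h into phosphoric acid on wet ice, centrifuged, and the supernatant quantified by LC-MS/MS against a linear standard curve of analyte/CBZ peak-area ratios.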

[15] = tested on: Hepatocyte; assay: Drug level in cryopreserved human hepatocytes treated with 100 uM MFA at 10 mins incubation; format: ADME, cell-based
Summary of the method: (§9)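 Human hepatocytes, either cryopreserved 20-donor pooled or a single-donor suspension, thawed or warmed at 37°C, washed in William's E (pH 7.4, 4 mM L-glutamate). Cells at 2 million viable/ml, >95% trypan-blue viability. Incubated with 100 µM MFA at 37°C under 95% O2/5% CO2 with orbital shaking, n=3 per time point. Quench: acetonitrile/3% formic acid with CBZ internal standard; LC-MS/MS MRM.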

[16] = tested on: Hepatocyte; assay: Drug level in rat hepatocytes treated with 100 uM MFA after 60 mins; format: ADME, cell-based; details: 1 h; summary of the method: as §2
[17] = tested on: Hepatocyte; assay: Drug level in rat hepatocytes treated with 62.5 uM MFA by LC-MS/MS analysis; format: ADME, cell-based; summary of the method: as §3
[18] = tested on: Hepatocyte; assay: Drug level in rat hepatocytes treated with 500 uM MFA by LC-MS/MS analysis; format: ADME, cell-based; summary of the method: as §3
[19] = tested on: Hepatocyte; assay: Drug level in rat hepatocytes treated with at 100 uM MFA by LC-MS/MS analysis in presence of 1000 uM Lauric acid (reference value: 619 +/-158); format: ADME, cell-based; summary of the method: as §4
[20] = Half life in rat hepatocytes at 1 uM; format: ADME, cell-based, Hepatocyte; summary of the method: as §1
[21] = Half life in potassium phosphate buffer at 1 uM at pH 7.4 at 37 degC; format: physicochemical; summary of the method: as §5
[22] = Increase in drug level in phosphate buffer treated with 1 uM MFA-SCoA at pH 7.4 at 37 degC in presence of GSH/rat liver GST after 60 mins
Summary of the method: (§10)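 Acyl-CoA or acyl glucuronide (1 µM) with 10 mM GSH in 0.1 M potassium phosphate, pH 7.4, 37°C, additionally fortified with rat liver GST (3 units/ml). Up to 60 min; acyl-SG formation measured by LC-MS/MS and compared with incubations lacking GST.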

[23] = tested on: Hepatocyte; assay: Drug level in human hepatocytes treated with 100 uM MFA by sensitive LC-MS/MS MRM analysis; format: ADME, cell-based; summary of the method: as §9
[24] = Drug level in phosphate buffer treated with 1 uM MFA-1-beta-O-G at pH 7.4 at 37 degC in presence of GSH after 60 mins; format: physicochemical; details: pH 7.4, 1 h; summary of the method: as §8
[25] = tested on: Hepatocyte; assay: Drug level in rat hepatocytes treated with at 100 uM MFA by LC-MS/MS analysis in presence of 1000 uM Lauric acid (reference value: 334 +/- 76); format: ADME, cell-based; summary of the method: as §4
[26] = Increase in drug level in phosphate buffer treated with 1 uM MFA-1-beta-O-G at pH 7.4 at 37 degC in presence of GSH/rat liver GST after 60 mins; summary of the method: as §10
[27] = tested on: Hepatocyte; assay: Drug level in rat hepatocytes treated with at 100 uM MFA by LC-MS/MS analysis in presence of 1000 uM (-)-borneol (reference value: 334 +/- 76); format: ADME, cell-based; summary of the method: as §4
[28] = Drug metabolism in rat hepatocytes assessed as MFA-SCoA at 100 uM by reverse phase LC-MS/MS analysis; format: ADME, cell-based, Hepatocyte; summary of the method: as §2
[29] = Drug metabolism in rat hepatocytes assessed as I-SG thioester at 100 uM at 10 mins incubation by LC-MS/MS analysis; format: ADME, cell-based, Hepatocyte
Summary of the method: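 Rat hepatocytes (2 million cells/ml, William's E pH 7.4, 37°C, 95% O2/5% CO2) incubated with (R)-ibuprofen 100 µM for 10 min, n=3. Quenched with acetonitrile/3% formic acid containing CBZ. The acyl-SG thioester was quantified by LC-MS/MS against a linear acyl-SG/CBZ peak-area-ratio standard curve.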

[30] = Drug metabolism in rat hepatocytes assessed as MFA-SG at 100 uM by sensitive LC-MS/MS MRM analysis; format: ADME, cell-based, Hepatocyte; summary of the method: as §2
[31] = Drug metabolism in rat hepatocytes assessed as MFA-SCoA by LC-MS/MS analysis; format: ADME, cell-based, Hepatocyte; summary of the method: as §3
[32] = Drug metabolism in human hepatocytes assessed as MFA-SCoA at 100 uM by reverse phase LC-MS/MS analysis; format: ADME, cell-based, Hepatocyte
Summary of the method: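 MFA 100 µM with human hepatocytes (2 million viable cells/ml, William's E pH 7.4, 37°C, 95% O2/5% CO2). For the acyl-CoA thioester, quench was acetonitrile without formic acid plus CBZ, followed by hexane extraction. The aqueous layer was analysed by positive-ion LC-MS/MS MRM (m/z 991→224 and 484).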

[33] = Drug metabolism in rat hepatocytes assessed as acyl migration isomers at 100 uM by positive ion LC-MS/MS analysis; format: ADME, cell-based, Hepatocyte
[34] = Drug metabolism in rat hepatocytes assessed as MFA-1-beta-O-G at 100 uM by positive ion LC-MS/MS analysis; format: ADME, cell-based, Hepatocyte; summary of the method: as §2
[35] = Drug metabolism in human hepatocytes assessed as MFA-SG at 100 uM by sensitive LC-MS/MS MRM analysis; format: ADME, cell-based, Hepatocyte; summary of the method: as §9

Compound: Cc1cc(CC(=O)SC[C@H](NC(=O)CC[C@H](N)C(=O)O)C(=O)NCC(=O)O)n(C)c1C(=O)c1ccc(Cl)cc1
half-life [1]: 0.8 min

Compound: Cc1cccc(Nc2ccccc2C(=O)SCCNC(=O)CCNC(=O)C(O)C(C)(C)COP(=O)(O)OP(=O)(O)OC[C@H]2O[C@@H](n3cnc4c(N)ncnc43)[C@H](O)[C@@H]2OP(=O)(O)O)c1C (some centres undefined)
Drug metabolism [2]: metabolite_detected | Drug metabolism [3]: 6 nM | Drug metabolism [4]: 3.8 nM | Drug metabolism [5]: 8.8 nM | Stability [6]: Stable

Compound: CC(C)Cc1ccc(C(C)C(=O)SC[C@H](NC(=O)CC[C@H](N)C(=O)O)C(=O)NCC(=O)O)cc1 (some centres undefined)
metabolised at 0.5 h, 1 µM [7]: 11% | Drug metabolism [8]: 440 nM | Drug metabolism [9]: 440 nM | half-life [1]: 4 min

Compound: Cc1cccc(Nc2ccccc2C(=O)O[C@@H]2O[C@H](C(=O)O)[C@@H](O)[C@H](O)[C@H]2O)c1C
Drug metabolism [11]: 18.6 µM | Retention_time [12]: 11 min | Drug metabolism [13]: 55.1 nM | Drug uptake [14]: 2000 µg | Drug metabolism [15]: 3.5 µM | Drug metabolism [16]: 1560 nM | Drug metabolism [17]: 700 nM | Drug metabolism [18]: 460 nM | Drug metabolism [19]: 198 nM | half-life at 1 µM [20]: > 60 min | half-life at 1 µM [21]: 990 min

Compound: Cc1cccc(Nc2ccccc2C(=O)O)c1C [MEFENAMIC ACID]
Drug metabolism [28]: metabolite_detected | Drug metabolism [29]: 3 nM | Drug metabolism [30]: metabolite_detected | Drug metabolism [31]: Dose-dependent effect | Drug metabolism [32]: metabolite_not_detected | Drug uptake [14]: 4 µg | Drug metabolism [33]: metabolite_not_detected | Drug metabolism [34]: metabolite_detected | Drug metabolism [35]: metabolite_detected

Now from value to compound, other results behind:

Stability [10]: Unstable | half-life [1]: 1 min
Compound: N[C@@H](CCC(=O)N[C@@H](CSC(=O)Cc1ccccc1Nc1c(Cl)cccc1Cl)C(=O)NCC(=O)O)C(=O)O

Drug metabolism [2]: metabolite_detected | Drug metabolism [9]: 208 nM | Drug uptake [14]: 17.4 µg | Drug metabolism [15]: 0.001 µM | Drug metabolism [23]: metabolite_detected | Drug metabolism [24]: 2.7 nM | Drug metabolism [25]: 113 nM | Drug metabolism [16]: 50 nM | Drug metabolism [18]: 230 nM | Drug metabolism [27]: 387 nM
Compound: Cc1cccc(Nc2ccccc2C(=O)SC[C@H](NC(=O)CC[C@H](N)C(=O)O)C(=O)NCC(=O)O)c1C
fold change (FC) [22]: 1.3 | fold change (FC) [26]: 6
